Assay results from PMC7125830 (Antiviral Research, 1999).

What was measured:
[1] = system: Vero cells; test: Initial cytotoxicity study; type: cell-based, African green monkey; conditions: at 100 μM concentration
Procedure, shortened: (§1)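 Confluent monolayers in triplicate wells of 24-well plates, exposed to compounds diluted from 0.1M DMSO stocks in growth medium (final 10−4 M to 10−8 M). A DMSO co-solvent control was run for each dilution and compared with cell controls. Cytotoxicity scored by abnormal morphology: clumping, detachment or rounding up of cells. Scored +/−.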

[2] = system: HSV-1 McKrae strain; test: Plaque reduction assay, HSV-1 in Vero cells; type: cell-based, herpes simplex virus type 1; conditions: Human alphaherpesvirus 1, Vero, 96 h
Procedure, shortened: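 Confluent Vero monolayers in 24-well plates infected with 100 pfu McKrae strain per well, adsorbed 1 h at 37°C, washed with Hanks' BSS. Agar overlay containing compound dilutions applied to triplicate wells, alongside triplicate cell and virus controls. Day 4: methanol:acetic acid (3:1) fixation, 1% crystal violet stain, plaque count. IC50 calculated from dose-response plots; selectivity index taken as TC50/IC50.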

[3] = system: A549 cells; test: Initial cytotoxicity study; type: cell-based, Human; conditions: at 100 μM concentration
Procedure, shortened: as §1

Row | IC50 [2] [nM] | Compound | Cytotoxicity [1] | Cytotoxicity [3]
1 | 1800 | Nc1nc2c(ncn2COCCO)c(=O)[nH]1 [Acyclovir, acyclovir] | − (Vero cells) | –
2 | – | Nc1ccn(C[C@@H](CO)OCP(=O)(O)O)c(=O)n1 [Cidofovir] | – | − (A549 cells)
